The record followed here is paper PMC10586269 (ACS Omega, 2023).

Marks after values point to notes of the source that are not given here.

Experiment [1] deals with T1, PfHsp90-NTD (Plasmodium falciparum, UniProt Q8IC05). Nature of the experiment: Competition binding, FITC-geldanamycin fluorescence polarization assay, PfHsp90. Particulars: read-out: FP inhibition % PfHsp90 [10 μM]. The essentials: (§1)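 Ni-affinity-purified Hsp90 N-terminal domain (PfHsp90-NTD or human Hsp90β-NTD, expressed in E. coli), 100 nM final, mixed with 5 nM FITC-geldanamycin. FP read at 480 nm excitation and 535 nm emission, converted to percent bound FITC-GDA versus the DMSO control.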

The target of another experiment is human Hsp90β-NTD (Homo sapiens, UniProt P08238). It counts as binding. Particulars: 10 μM compound, FITC-GDA displacement. The essentials:
as §1

Experiment [2] has as its target T1, PfHsp90-NTD. Briefly: Equilibrium binding kinetics by MP-SPR. The essentials: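 PfHsp90-NTD (20 μg/mL) was immobilised by amine coupling on a carboxymethyl dextran gold chip for multiparametric SPR. Running buffer was PBS with 0.005% Tween 20 and 20 mM EDTA, pH 7.4. Test compound (0–2000/5000 nM) was injected at 50 μL/min, with association for 1 min and dissociation for 9 min at room temperature. Signals were subtracted against a protein-free reference channel and buffer blanks.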

T1 sequence (Q8IC05 1-215): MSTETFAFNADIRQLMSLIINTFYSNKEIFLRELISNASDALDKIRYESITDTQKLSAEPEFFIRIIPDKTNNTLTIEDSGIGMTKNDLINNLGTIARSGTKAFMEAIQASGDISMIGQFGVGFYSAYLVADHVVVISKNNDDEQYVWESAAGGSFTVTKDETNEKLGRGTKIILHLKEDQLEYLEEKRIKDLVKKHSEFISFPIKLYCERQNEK
Sequence of human Hsp90β-NTD (P08238 1-226): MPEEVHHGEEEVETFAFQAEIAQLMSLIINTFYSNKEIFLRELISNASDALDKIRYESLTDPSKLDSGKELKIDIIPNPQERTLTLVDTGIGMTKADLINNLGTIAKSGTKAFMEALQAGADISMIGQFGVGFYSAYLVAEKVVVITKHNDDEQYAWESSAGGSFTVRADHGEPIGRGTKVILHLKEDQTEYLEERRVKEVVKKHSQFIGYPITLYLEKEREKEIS

For `COc1ccc2c(c1)[nH]c1c(C)nccc12` [harmine], on PfHsp90-NTD [1], the inhibition at 10 µM stood at 7 ± 6%. Moreover, on human Hsp90β-NTD, the “FP inhibition% human Hsp90 [10 μM]” value is “no inhibition”. For the same compound, the Kd was 1820 ± 100 nM on PfHsp90-NTD [2] (KD, Kd/Ka) and 3.20 ± 4.8 1/s (×10^–6) on PfHsp90-NTD [2] (dissociation rate). Also, the Ka at PfHsp90-NTD [2] (association) was 17.6 ± 14.9 1/Ms (×10^3).

As a reminder, the inhibition is the relative decrease from the control value, in per cent. In general, Kd refers to the concentration at which binding is half-saturated. Read a low Kd as a tighter complex.
